Assay outcomes as filed in PubChem BioAssay.
Only some compounds are listed: those with a hit (about 4% of all), similar ones and a draw of the others.
hERG protect = compounds protecting human hERG from proarrhythmic drug block | CHO-hERG, FluxOR thallium flux, dofetilide IC70 present | activation (rescue from dofetilide block), less the hit threshold, % at 10 µM | 310,000 tested, 0.51% active;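 active means activation above the mean of controls blocked by dofetilide plus 5 SD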;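 further: thallium influx through hERG after potassium depolarization seen as dye fluorescence rise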
PHOSPHO1 inh = blocks human PHOSPHO1 phosphatase activity | recombinant PHOSPHO1, absorbance phosphatase assay | inhibition, % at 13.3 µM | 290,000 tested, 1.1% active | AID 1565; in the data active means inhibition above about 60%
KCNQ1 inh = human KCNQ1 channel inhibition. P51787. CHO-K1 KCNQ1, FluxOR thallium flux fluorescence; active compounds read high. B-score at 10 µM. 310,000 tested, 1.3% active. AID 2642;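 active means compounds whose thallium flux B-score, printed positive for inhibition, exceeds three library SD while starting fluorescence stays within three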;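 further: channel opened by potassium depolarization with thallium stimulus after 20 min compound exposure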
KCNQ1 act = potentiates or activates the human KCNQ1 potassium channel | AID 2648 | 310,000 tested, 0.35% active | CHO-K1 KCNQ1, thallium flux FluxOR fluorescence; active compounds read high | B-score at 10 µM;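 active means fluorescence ratio B-score, a plate-corrected score, at least three library SD, with initial intensity B-score within 5 SD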
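System: CHO-K1 cells stably expressing KCNQ1 / Medium: assay buffer for compound exposure, DMSO matched across wells / Reagent: thallium- and potassium-containing depolarizing buffer / Compound: one concentration, matched DMSO / Incubation: 20 min compound pretreatment at room temperature / Measured by: kinetic FluxOR fluorescence, 10 s baseline plus 110 s post-stimulus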
KCNK9 block = inhibitors of human KCNK9 two-pore domain potassium channel; B-score at 10 µM; AID 488922; HEK293 KCNK9, FluxOR thallium flux fluorescence; active compounds read low; 310,000 tested, 1.2% active;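 active means ratio B-score over 3 SD below the library mean, with starting fluorescence within 5 SD of its mean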;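 further: negative B-score means less thallium flux so channel inhibition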
KCNK3 inh = human KCNK3 channel inhibition, primary screen; B-score at 10 µM; O14649; 340,000 tested, 0.84% active; CHO-KCNK3 thallium flux, FluxOR fluorescence; active compounds read low;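 active means B-score under library mean minus 4 SD, starting fluorescence ratio at most library mean plus 5 SD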;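 further: more negative B-score means stronger inhibition of thallium flux through KCNK3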
Target sequence (O14649 whole entry, looked up): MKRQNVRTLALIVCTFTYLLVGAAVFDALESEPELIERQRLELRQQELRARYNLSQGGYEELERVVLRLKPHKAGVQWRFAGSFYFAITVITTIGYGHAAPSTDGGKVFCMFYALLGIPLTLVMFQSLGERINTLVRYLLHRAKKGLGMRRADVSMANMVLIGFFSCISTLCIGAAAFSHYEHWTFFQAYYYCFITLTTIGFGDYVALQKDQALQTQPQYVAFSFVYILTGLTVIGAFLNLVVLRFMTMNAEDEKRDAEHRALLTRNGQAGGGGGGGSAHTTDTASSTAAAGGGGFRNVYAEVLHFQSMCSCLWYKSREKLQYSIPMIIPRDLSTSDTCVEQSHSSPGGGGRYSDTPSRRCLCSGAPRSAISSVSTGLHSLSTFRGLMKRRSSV
KCNK9 block conf = confirmation of human KCNK9 potassium channel inhibitors. shares compounds with KCNK9 block. HEK293 KCNK9 cells, FluxOR thallium flux fluorescence. inhibition, % at 10 µM. 4,900 tested, 43% active. AID 492992;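 active means thallium signal inhibited by more than 5 SD of the compound-free buffer control wells, on both duplicate plates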
Kir2-1 spec = selectivity of KCNK9 modulators against mouse Kir2.1; shares compounds with KCNK9 block; Kir2.1 cells, FluxOR thallium flux fluorescence; inhibition, % at 10 µM; 4,900 tested, 4% active; AID 492993;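 active means thallium signal drop more than 5 SD beyond the mean of the no-compound control wells, seen in both duplicate plates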;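 further: signal is fluorescence rise after thallium addition divided by baseline fluorescence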
HEK293 Tl ctr = second counter-screen for KCNK9 modulators: effect in non-induced cells | shares compounds with KCNK9 block | non-induced KCNK9-HEK293, FluxOR thallium flux | inhibition, % at 10 µM | 4,900 tested, 40% active;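 active means thallium signal drop beyond 5 SD of the untreated control mean, on both duplicate plates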
Numbers stand for hits; . = inactive; / = not tested or not shown.

SMILES | hERG protect | PHOSPHO1 inh | KCNQ1 inh | KCNQ1 act | KCNK9 block | KCNK3 inh | KCNK9 block conf | Kir2-1 spec | HEK293 Tl ctr
CCc1ccccc1NC(=O)N1C2CCCC1CC(NC(=O)C(C)(C)C)C2 (configuration not stated) | . | . | . | . | . | . | / | / | /
CCCCSC1=C(C#N)C(c2ccccc2C)C(C(=O)OCC)C(=O)N1 (configuration not stated) | . | . | . | . | . | . | / | / | /
O=C(c1ccc(Oc2ccc(C(F)(F)F)cc2[N+](=O)[O-])cc1)N1CCOCC1 | . | . | . | . | . | . | / | / | /
COC(=O)c1sccc1NC(=S)N1CCN(c2ccc(F)cc2)CC1 | . | . | . | . | -9.69 | . | . | . | 32.0%
Cc1ccc(C)c(C(=O)OCC(=O)N(C)c2ccccc2)c1 | . | . | . | . | . | . | . | . | .
CCOc1cc(CNc2ccc(Br)cc2)cc(Br)c1OCC(=O)NC(C)(C)C | . | . | . | . | -9.2 | . | 47% | . | 40%
CSc1nnc(NC(=O)c2cccc(S(=O)(=O)N3CCOCC3)c2)s1 | . | . | . | . | . | . | / | / | /
Cc1ccc(OCCNC(=O)c2ccc3ccccc3n2)cc1 | . | . | . | . | . | . | . | . | .
O=C(c1cc(Br)c[nH]1)N1CCCCC1 | . | . | . | . | . | . | / | / | /
Cc1cccc(NS(=O)(=O)c2cc(C(=O)OC(C)C(=O)NCc3ccc4c(c3)OCO4)ccc2C)c1 (configuration not stated) | . | . | . | . | . | . | / | / | /
CCC(C)(C)NC(=O)C(c1ccc(F)cc1)N(CCOC)C(=O)CCC(=O)Nc1nccs1 (configuration not stated) | . | . | . | . | . | . | / | / | /
Cn1c2ccccc2c2cc(/C=N/NC(=O)c3ccc(O)cc3O)ccc21 | . | . | . | . | . | . | / | / | /
CC1(c2nnc(-c3ccc(Cl)cc3)o2)CC(c2ccc(Cl)cc2)=NO1 (configuration not stated) | . | . | . | . | . | . | / | / | /
CCOC(=O)N1CCN(CC(=O)Nc2cc3c(cc2C(C)=O)OCO3)CC1 | . | . | . | . | . | . | / | / | /
CCOC(=O)c1c(Nc2nc(C)c(C(=O)NC)s2)sc(C)c1C | . | . | . | . | . | . | / | / | /
Cc1nc2ncnn2c(N2CCN(S(=O)(=O)c3ccc(Br)cc3)CC2)c1C | . | . | . | . | . | . | / | / | /
Cc1cc(C)n(-c2ccc(C(=O)Nc3sccc3C(N)=O)cc2)n1 | . | . | . | . | . | . | / | / | /
O=C(Nc1ncc2c(n1)-c1ccccc1CC2)c1cccc(Cl)c1 | . | . | . | . | . | . | / | / | /
C=CCOc1ccc(C(=O)Nc2ncn[nH]2)cc1 | . | . | . | . | . | . | / | / | /
CC1Cc2ccccc2N1C(=O)COC(=O)/C=C/c1ccc(F)cc1 (configuration not stated) | / | / | / | / | / | . | / | / | /
COc1ccc(Br)cc1CNC(=O)C1CCCN(S(=O)(=O)N2CC(C)CC(C)C2)C1 (configuration not stated) | . | . | . | . | -8.5 | . | . | . | .
Brc1ccc(CSc2nccn2-c2ccccc2)cc1 | . | . | . | . | . | . | . | . | .
O=C(N=C1SCC(=O)N1c1ccccc1Cl)c1ccccc1 | . | . | . | . | . | . | / | / | /
CC(C)(C)CNc1cc(N2CCOCC2)ccc1[N+](=O)[O-] | . | . | . | . | . | . | / | / | /
O=[N+]([O-])c1ccccc1/C=C/CN1CCN(Cc2ccc3c(c2)OCO3)CC1 | . | . | . | . | . | . | . | . | .
COc1ccccc1CNC(=O)CSCc1cnn(-c2ccccc2)c1-n1cccc1 | . | . | . | . | . | . | . | . | .
Cc1cccc(-c2onc3ccc(C(=O)/C=C/N(C)C)cc23)c1 | . | / | . | . | . | . | . | . | .
O=C(NCCNc1ccc([N+](=O)[O-])cc1C(F)(F)F)c1cccc(F)c1 | . | . | . | . | . | . | . | . | .
